The nature of series [1]: Biodistribution of [18F]FEDPN in beta estrogen receptor knock out mouse thymus after 1 h; (n=3). As to conditions: in vivo. Format: ADME, organism-based. The procedure, abridged: (§1)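 αERKO and βERKO mice, staged by daily vaginal smears and kept on estrogen-free chow, were studied in a nonestrous stage. Each mouse received 11 μCi of tracer in 130 μL of 10% ethanol/saline. Mice were killed at 30 min, 1 h or 2 h (n = 3 each). Organs were removed, blotted, weighed and gamma-counted against an injectate standard. Uptake is given as %ID/g ± SD.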

The nature of series [2]: Biodistribution of [18F]-FEDPN in alpha estrogen receptor knock out mouse uterus after 1 h; (n=3). Format: ADME, organism-based. As to conditions: in vivo. The procedure, abridged:
(§2)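 ERKO female mice (αERKO or βERKO), rested 48 h after shipping, placed on estrogen-free chow, and staged by daily vaginal smears. Injected in a nonestrous stage with 11 µCi [18F]FEDPN in 130 µL of 10% ethanol/saline. Killed at 30 min, 1 h or 2 h. Organs counted and reported as %ID/g ± SD, three animals per point.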

Series [3] in a line: Biodistribution of [18F]-FEDPN in rat lung after 1 hr block when given in tail vein; (n=5). Format: ADME, organism-based. The following applies: in vivo, iv. The procedure, abridged: (§3)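 Immature female Sprague–Dawley rats (<25 days old) anesthetized with isoflurane/O2. Given 20 µCi tracer by tail vein in 150 µL of 20% ethanol/saline. […] Killed at 30 min, 1 h or 2 h. Blood and organs blotted, weighed and gamma-counted against a standard dilution of the injectate. Reported as %ID/g ± SD, n=5.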

The nature of series [4]: Biodistribution of [18F]FEDPN in alpha estrogen receptor knock out mouse thymus after 1 h; (n=3). As to conditions: in vivo. Format: ADME, organism-based. The procedure, abridged:
as §1

Series [5] is described as follows: Biodistribution of [18F]-FEDPN in beta estrogen receptor knock out mouse thymus after 30 min; (n=3). As to conditions: in vivo, 0.5 h. Format: ADME, organism-based. The procedure, abridged:
as §2

A short description of series [6]: Biodistribution of [18F]FEDPN in beta estrogen receptor knock out mouse heart after 1 h; (n=3). As to conditions: in vivo. Format: ADME, organism-based. The procedure, abridged:
as §1

Series [7] can be described thus: Biodistribution of [18F]FEDPN in alpha estrogen receptor knock out mouse ovaries after 30 min; (n=3). Format: ADME, organism-based, Female gonad. The following applies: in vivo, 0.5 h. The procedure, abridged: as §1
Series [8] can be described thus: Biodistribution of [18F]FEDPN in beta estrogen receptor knock out mouse blood after 2 h; (n=3). Format: ADME, organism-based. The following applies: in vivo. The procedure, abridged: as §1
Series [9] in a line: Biodistribution of [18F]FEDPN in alpha estrogen receptor knock out mouse kidney after 2 h; (n=3). As to conditions: in vivo. Format: ADME, organism-based. The procedure, abridged: as §2
The nature of series [10]: Biodistribution of [18F]-FEDPN in rat bone after 2 h when given in tail vein; (n=5). The following applies: in vivo, iv. Format: ADME, organism-based, Bone element. The procedure, abridged:
as §3

Series [11] can be described thus: Biodistribution of [18F]FEDPN in alpha estrogen receptor knock out mouse uterus after 30 min; (n=3). The following applies: in vivo, 0.5 h. Format: ADME, organism-based. The procedure, abridged: as §1
A short description of series [12]: Biodistribution of [18F]FEDPN in beta estrogen receptor knock out mouse muscle after 30 min; (n=3). Format: ADME, organism-based, Muscle tissue. As to conditions: in vivo, 0.5 h. The procedure, abridged: as §1
A short description of series [13]: Biodistribution of [18F]FEDPN in alpha estrogen receptor knock out mouse liver after 2 h; (n=3). Format: ADME, organism-based. The following applies: in vivo. The procedure, abridged: as §2
Series [14] can be described thus: Biodistribution of [18F]FEDPN in beta estrogen receptor knock out mouse spleen after 30 min; (n=3). Format: ADME, organism-based. As to conditions: in vivo, 0.5 h. The procedure, abridged:
as §1

Series [15] is described as follows: Biodistribution of [18F]FEDPN in rat liver after 1 h block when given in tail vein; (n=5). The following applies: in vivo, iv. Format: ADME, organism-based. The procedure, abridged:
(§4)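 Immature female Sprague–Dawley rats (<25 days old) under isoflurane/O2 got 20 µCi tracer in 150 µL 20% ethanol/saline by tail vein. […] Rats were killed at 30 min, 1 h or 2 h. Organs were blotted, weighed and gamma-counted against an injectate standard. Data are %ID/g ± SD, five rats per point.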

Series [16] can be described thus: Biodistribution of [18F]-FEDPN in rat uterus after 1 hr block when given in tail vein; (n=5). Format: ADME, organism-based. As to conditions: in vivo, iv. The procedure, abridged:
as §3

Series [17] can be described thus: Biodistribution of [18F]FEDPN in beta estrogen receptor knock out mouse bone after 2 h; (n=3). Format: ADME, organism-based, Bone element. The following applies: in vivo. The procedure, abridged:
as §1

Series [18] in a line: Biodistribution of [18F]FEDPN in beta estrogen receptor knock out mouse muscle after 1 h; (n=3). Format: ADME, organism-based, Muscle tissue. As to conditions: in vivo. The procedure, abridged:
as §1

Series [19] can be described thus: Biodistribution of [18F]FEDPN in beta estrogen receptor knock out mouse thymus after 2 h; (n=3). Format: ADME, organism-based. As to conditions: in vivo. The procedure, abridged: as §1
A short description of series [20]: Biodistribution of [18F]FEDPN in alpha estrogen receptor knock out mouse spleen after 2 h; (n=3). Format: ADME, organism-based. As to conditions: in vivo. The procedure, abridged: as §1
Series [21] is described as follows: Biodistribution of [18F]FEDPN in alpha estrogen receptor knock out mouse thymus after 30 min; (n=3). Format: ADME, organism-based. The following applies: in vivo, 0.5 h. The procedure, abridged:
as §1

Series [22] is described as follows: Biodistribution of [18F]-FEDPN in rat heart after 1 hr block when given in tail vein; (n=5). As to conditions: in vivo, iv. Format: ADME, organism-based. The procedure, abridged:
as §3

The nature of series [23]: Biodistribution of [18F]FEDPN in beta estrogen receptor knock out mouse lung after 2 h; (n=3). Format: ADME, organism-based. The following applies: in vivo. The procedure, abridged:
as §1

Series [24] in a line: Biodistribution of [18F]FEDPN in beta estrogen receptor knock out mouse blood after 30 min; (n=3). Format: ADME, organism-based. The following applies: in vivo, 0.5 h. The procedure, abridged:
as §1

A short description of series [25]: Biodistribution of [18F]FEDPN in beta estrogen receptor knock out mouse brain after 30 min; (n=3). Format: ADME, organism-based. As to conditions: in vivo, 0.5 h. The procedure, abridged:
as §1

Series [26] can be described thus: Biodistribution of [18F]FEDPN in rat spleen after 30 min when given in tail vein; (n=5). As to conditions: in vivo, iv, 0.5 h. Format: ADME, organism-based. The procedure, abridged:
as §4

The nature of series [27]: Biodistribution of [18F]FES in alpha estrogen receptor knock out mouse muscle after 2 h; (n=3). Format: ADME, organism-based, Muscle tissue. The following applies: in vivo. The procedure, abridged: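 Female αERKO mice were rested 48 h after shipping and fed estrogen-free chow. They were staged by daily vaginal smears and studied in diestrus. Each received 13 µCi [18F]FES in 100 µL 10% ethanol/saline and was sacrificed at 30 min, 1 h or 2 h (n = 3 per time). Tissue uptake is given as %ID/g ± SD.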

Series [28] can be described thus: Biodistribution of [18F]FES in alpha estrogen receptor knock out mouse brain after 30 min; (n=3). Format: ADME, organism-based. The following applies: in vivo, 0.5 h. The procedure, abridged: (§5)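 Female αERKO mice rested 48 h after shipping and fed estrogen-free chow. Estrous stage was checked by daily vaginal smears, and mice were used in diestrus. Each received 13 µCi [18F]FES in 100 µL 10% ethanol/saline. Animals were sacrificed at 30 min, 1 h or 2 h (n = 3 each). Tissue uptake is reported as %ID/g ± SD.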

The nature of series [29]: Biodistribution of [18F]FES in beta estrogen receptor knock out mouse brain after 2 h; (n=3). Format: ADME, organism-based. The following applies: in vivo.
Series [30] is described as follows: Biodistribution of [18F]-FES in alpha estrogen receptor knock out mouse thymus after 30 min; (n=3). Format: ADME, organism-based. As to conditions: in vivo, 0.5 h. The procedure, abridged: as §5
The nature of series [31]: Biodistribution of [18F]FES in beta estrogen receptor knock out mouse spleen after 30 min; (n=3). Format: ADME, organism-based. The following applies: in vivo, 0.5 h.
The nature of series [32]: Biodistribution of [18F]-FES in beta estrogen receptor knock out mouse thymus after 1 h; (n=3). Format: ADME, organism-based. As to conditions: in vivo. The procedure, abridged:
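Female βERKO mice in estrus were used because repeated swabbing had induced pseudopregnancy. They were fed estrogen-free chow. Each received 13 µCi [18F]FES in 100 µL 10% ethanol/saline and was sacrificed at 30 min, 1 h or 2 h (n = 3 each). Tissue uptake is given as %ID/g ± SD.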

Series [33] in a line: Biodistribution of [18F]FES in beta estrogen receptor knock out mouse blood after 1 h; (n=3). The following applies: in vivo. Format: ADME, organism-based.
A short description of series [34]: Biodistribution of [18F]FES in beta estrogen receptor knock out mouse bone after 30 min; (n=3). Format: ADME, organism-based, Bone element. The following applies: in vivo, 0.5 h.

For the compound `N#C[C@H](c1ccc(O)cc1)[C@@H](CCF)c1ccc(O)cc1`, the Biodistribution was determined as 0.25 %ID/g in [1]; 0.37 %ID/g in [2]; 0.27 %ID/g in series [3]; 0.68 %ID/g in series [4]; 1.2 %ID/g in series [5]; 0.43 %ID/g in series [6]. For the same compound, the Biodistribution in [7] turned out to be 1.06 %ID/g; in [8] it was 0.18 %ID/g; in series [9], 1.94 %ID/g; in [10], 1.88 %ID/g; in [11], 1.11 %ID/g; in series [12] it was 1.45 %ID/g. Also, the Biodistribution in series [13] turned out to be 1.93 %ID/g; in series [14], 0.87 %ID/g; in series [15], 0.76 %ID/g; in [16], 0.34 %ID/g; in series [17] it was 5.15 %ID/g; in [18], 0.75 %ID/g. The Biodistribution in series [19] came out at 0.11 %ID/g; in [20] it was 0.12 %ID/g; in series [21], 1.27 %ID/g; in [22] it was 0.19 %ID/g; in series [23], 0.44 %ID/g; in [24], 0.79 %ID/g. In addition, the Biodistribution in series [25] is recorded as 0.93 %ID/g; in [26], 0.31 %ID/g.

Consider `C[C@]12CC[C@@H]3c4ccc(O)cc4CC[C@H]3[C@@H]1C[C@@H](F)[C@@H]2O` [FLUOROESTRADIOL], for which the Biodistribution in series [27] is reported as 0.11 %ID/g; in series [28] it was 0.41 %ID/g; in series [29], 0.14 %ID/g; in series [30], 0.68 %ID/g; in series [31], 1.4 %ID/g; in [32], 0.92 %ID/g. Further, the Biodistribution stood at 0.3 %ID/g in series [33] and 1.28 %ID/g in [34].

Values taken from ChEMBL document CHEMBL1141109, “Synthesis of an estrogen receptor beta-selective radioligand: 5-[18F]fluoro-(2R,3S)-2,3-bis(4-hydroxyphenyl)pentanenitrile and comparison of in vivo distribution with 16alpha-[18F]fluoro-17beta-estradiol” (J Med Chem, 2005).
